Here are results for one compound from ChEMBL document CHEMBL4813946, “Discovery of novel 4-azaaryl-N-phenylpyrimidin-2-amine derivatives as potent and selective FLT3 inhibitors for acute myeloid leukaemia with FLT3 mutations” (Eur J Med Chem, 2021).

One test deals with CDK7/Cyclin H/MNAT1 (Homo sapiens, UniProt P50613). The experiment in a line: Inhibition of CDK7/cyclin H/MAT1 (unknown origin) using HYSPTSPSYSPTSPSYSPTSPSKKKK-O substrate incubated for 120 mins measured after 40 mins incubation under dark by ADP-glo based luminescence assay. The test is classed as protein-complex assay. Summed up: (§1)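 In-house ADP-Glo assay with 2 mM DMSO stocks. Kinases were CDK1/cyclin B at 1 nM, CDK2/cyclin E1 at 10 nM and CDK7/cyclin H/MAT1 at 40 nM. Substrate was histone 1 for CDK1 and CDK2, and a RNA pol II CTD peptide for CDK7. Compound at 8–10 concentrations, 1:3 serial, final DMSO 0.5%. Reactions ran 60–120 min at room temperature, then ADP-Glo reagent 40 min in the dark, then detection reagent 40 min, read by luminescence. Ki was derived from IC50 by Cheng-Prusoff.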
Chain of CDK7/Cyclin H/MNAT1 (P51946 whole entry): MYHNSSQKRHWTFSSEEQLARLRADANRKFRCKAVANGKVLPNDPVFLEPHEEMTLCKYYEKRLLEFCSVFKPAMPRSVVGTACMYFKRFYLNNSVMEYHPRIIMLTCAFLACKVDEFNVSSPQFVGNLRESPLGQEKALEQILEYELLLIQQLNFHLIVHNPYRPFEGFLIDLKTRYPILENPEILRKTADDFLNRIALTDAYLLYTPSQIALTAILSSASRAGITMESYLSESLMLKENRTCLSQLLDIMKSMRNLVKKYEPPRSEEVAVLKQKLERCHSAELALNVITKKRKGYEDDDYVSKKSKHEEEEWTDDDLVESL
Chain of CDK7/Cyclin H/MNAT1 (P50613 whole entry): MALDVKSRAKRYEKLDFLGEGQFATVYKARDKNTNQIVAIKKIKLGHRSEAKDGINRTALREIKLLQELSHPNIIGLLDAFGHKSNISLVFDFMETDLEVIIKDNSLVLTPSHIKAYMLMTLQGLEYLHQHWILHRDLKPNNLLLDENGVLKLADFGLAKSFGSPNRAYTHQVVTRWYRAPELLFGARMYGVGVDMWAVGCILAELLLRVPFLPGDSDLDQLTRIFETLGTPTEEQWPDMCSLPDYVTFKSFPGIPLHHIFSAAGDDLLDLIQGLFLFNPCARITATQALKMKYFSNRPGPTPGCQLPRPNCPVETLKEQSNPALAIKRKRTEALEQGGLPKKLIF
Chain of CDK7/Cyclin H/MNAT1 (P51948 whole entry, further chain): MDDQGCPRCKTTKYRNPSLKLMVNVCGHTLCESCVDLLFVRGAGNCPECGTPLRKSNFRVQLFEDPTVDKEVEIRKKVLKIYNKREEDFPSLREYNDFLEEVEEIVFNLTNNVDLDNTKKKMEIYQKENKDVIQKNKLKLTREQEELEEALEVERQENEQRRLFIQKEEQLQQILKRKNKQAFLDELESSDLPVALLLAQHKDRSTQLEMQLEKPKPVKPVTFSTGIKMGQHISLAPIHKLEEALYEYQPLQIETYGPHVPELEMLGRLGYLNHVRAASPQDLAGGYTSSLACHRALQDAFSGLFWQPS
A general note: ADP-Glo turns the ADP formed in a reaction into a luminescent signal.

A short description of test [1]: Inhibition of FLT3 ITD-W51 mutant (unknown origin) incubated for 120 mins by ADP-glo based luminescence assay. Set-up: species or system Homo sapiens.
For the next test, the system named is Jurkat. Put plainly: Antiproliferative activity against human Jurkat cells harboring FLT3 knockout gene assessed as reduction in cell viability after 72 hrs by resazurin assay. The test is classed as functional. Summed up: (§2)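 Cells seeded and pre-incubated 24 h at 37 °C, 5% CO2, then given a five-fold dilution series of compound (from 10 mM DMSO stock) in medium, in triplicate. Resazurin added after 72 h exposure, 4 h in dark at 37 °C. Fluorescence read at 570/585 nm, normalised to DMSO vehicle. GI50 by non-linear regression; mean ± SD of at least two replicates.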
For orientation: Resazurin is reduced to fluorescent resorufin, in cell work by metabolically active cells.

A further test relates to NB-4. The experiment in a line: Antiproliferative activity against human NB-4 cells harboring wild type FLT3 assessed as reduction in cell viability after 72 hrs by resazurin assay. The test is classed as functional. Summed up: as §2
The next test relates to K562. The experiment in a line: Antiproliferative activity against human K562 cells harboring FLT3 knockout gene assessed as reduction in cell viability after 72 hrs by resazurin assay. The test is classed as functional. Summed up: as §2
For test [2], the system named is MV4-11. The experiment in a line: Antiproliferative activity against human MV4-11 cells harboring FLT3-ITD mutant assessed as reduction in cell viability after 72 hrs by resazurin assay. The test is classed as functional. Summed up: as §2
For test [3], the system named is MV4-11. The experiment in a line: Antiproliferative activity against human MV4-11 cells incubated for 72 hrs by resazurin assay. The test is classed as functional. Summed up: as §2
The nature of test [4]: Inhibition of FLT3 ITD-NPOS mutant (unknown origin) incubated for 120 mins by ADP-glo based luminescence assay. Set-up: species or system Homo sapiens.
The target of test [5] is Receptor-type tyrosine-protein kinase FLT3 (Homo sapiens, UniProt P36888, F594-R595INSR). The experiment in a line: Inhibition of FLT3 F594_R595insR mutant (unknown origin) incubated for 120 mins by ADP-glo based luminescence assay.
The subject of another test is U-937. The experiment in a line: Antiproliferative activity against human U-937 cells harboring wild type/low FLT3 assessed as reduction in cell viability after 72 hrs by resazurin assay. The test is classed as functional. Summed up: as §2
Test [6] addresses Cyclin-dependent kinase 1/cyclin B1 (Homo sapiens, UniProt P06493). The experiment in a line: Inhibition of CDK1/cyclin B (unknown origin) using histone 1 protein substrate incubated for 120 mins measured after 40 mins incubation under dark by ADP-glo based luminescence assay. The test is classed as protein-complex assay. In outline: as §1
A short description of test [7]: Antiproliferative activity against human MOLM-13 cells harboring FLT3-ITD mutant assessed as reduction in cell viability after 72 hrs by resazurin assay. To be noted: MOLM-13, 72 h. The test is classed as functional. In outline: as §2
In test [8] the target is Cyclin-dependent kinase 2/cyclin E1 (Homo sapiens, UniProt P24941). The experiment in a line: Inhibition of CDK2/cyclin E (unknown origin) using histone 1 protein substrate incubated for 120 mins measured after 40 mins incubation under dark by ADP-glo based luminescence assay. The test is classed as protein-complex assay. Summed up: as §1
Another test has as its system THP-1. Put plainly: Antiproliferative activity against human THP-1 cells harboring wild type FLT3 assessed as reduction in cell viability after 72 hrs by resazurin assay. The test is classed as functional. Summed up: as §2
Test [9] can be described thus: Inhibition of FLT3 Y591-V592insVDFREYEYD mutant (unknown origin) incubated for 120 mins by ADP-glo based luminescence assay. Set-up: species or system Homo sapiens.
Test [10] has as its target Receptor-type tyrosine-protein kinase FLT3 (Homo sapiens, UniProt P36888, R595-E596INSEY). Put plainly: Inhibition of FLT3 R595_E596insEY mutant (unknown origin) incubated for 120 mins by ADP-glo based luminescence assay.
Test [11] deals with T1, Receptor-type tyrosine-protein kinase FLT3 (Homo sapiens, UniProt P36888).
T1 sequence (P36888 whole entry): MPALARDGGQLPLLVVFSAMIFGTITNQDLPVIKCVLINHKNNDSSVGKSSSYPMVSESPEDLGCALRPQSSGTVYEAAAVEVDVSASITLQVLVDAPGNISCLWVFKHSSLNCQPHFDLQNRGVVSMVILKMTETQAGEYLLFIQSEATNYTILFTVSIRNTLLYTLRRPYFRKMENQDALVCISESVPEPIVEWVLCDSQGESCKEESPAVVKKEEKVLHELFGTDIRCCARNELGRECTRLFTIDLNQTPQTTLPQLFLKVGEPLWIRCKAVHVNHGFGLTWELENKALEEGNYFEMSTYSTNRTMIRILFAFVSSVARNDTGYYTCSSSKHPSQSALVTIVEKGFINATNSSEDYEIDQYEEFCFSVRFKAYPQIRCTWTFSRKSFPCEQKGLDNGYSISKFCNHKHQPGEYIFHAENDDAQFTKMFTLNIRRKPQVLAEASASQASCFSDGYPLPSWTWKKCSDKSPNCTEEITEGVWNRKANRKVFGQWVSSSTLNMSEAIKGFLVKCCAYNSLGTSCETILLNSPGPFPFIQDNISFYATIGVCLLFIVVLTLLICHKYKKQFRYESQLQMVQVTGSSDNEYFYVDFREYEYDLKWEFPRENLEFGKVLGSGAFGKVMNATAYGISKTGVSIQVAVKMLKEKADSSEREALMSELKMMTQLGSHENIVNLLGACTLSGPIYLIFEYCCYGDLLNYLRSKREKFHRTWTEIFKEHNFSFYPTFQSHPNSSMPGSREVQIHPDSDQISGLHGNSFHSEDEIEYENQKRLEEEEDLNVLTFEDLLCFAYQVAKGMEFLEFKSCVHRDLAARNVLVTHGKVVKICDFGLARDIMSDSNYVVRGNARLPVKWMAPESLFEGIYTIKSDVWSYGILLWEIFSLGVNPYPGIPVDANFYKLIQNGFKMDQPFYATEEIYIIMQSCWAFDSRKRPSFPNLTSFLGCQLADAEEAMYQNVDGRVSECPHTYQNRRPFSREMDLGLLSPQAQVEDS
The experiment in a line: Inhibition of wild type FLT3 (unknown origin) using Glu/Tyr peptide substrate incubated for 120 mins measured after 40 mins incubation under dark by ADP-glo based luminescence assay. Summed up: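 In-house ADP-Glo assay with poly(Glu,Tyr) 4:1 substrate in 40 mM Tris pH 7.5, 20 mM MgCl2, 50 µM DTT, 0.1 mg/mL BSA. Kinase at 20 nM. ADP-Glo reagent 40 min in the dark, detection reagent 30–40 min, then luminescence. Ki was derived from IC50 by Cheng-Prusoff.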

The target in test [12] is Receptor-type tyrosine-protein kinase FLT3 (Homo sapiens, UniProt P36888, ITD). Put plainly: Inhibition of FLT3 ITD mutant (unknown origin) using Glu/Tyr peptide substrate incubated for 80 mins measured after 40 mins incubation under dark by ADP-glo based luminescence assay.
The target in test [13] is Receptor-type tyrosine-protein kinase FLT3 (Homo sapiens, UniProt P36888, D835Y). Put plainly: Inhibition of FLT3 D835Y mutant (unknown origin) incubated for 120 mins by ADP-glo based luminescence assay.

Chain of Cyclin-dependent kinase 1/cyclin B1 (P06493 whole entry): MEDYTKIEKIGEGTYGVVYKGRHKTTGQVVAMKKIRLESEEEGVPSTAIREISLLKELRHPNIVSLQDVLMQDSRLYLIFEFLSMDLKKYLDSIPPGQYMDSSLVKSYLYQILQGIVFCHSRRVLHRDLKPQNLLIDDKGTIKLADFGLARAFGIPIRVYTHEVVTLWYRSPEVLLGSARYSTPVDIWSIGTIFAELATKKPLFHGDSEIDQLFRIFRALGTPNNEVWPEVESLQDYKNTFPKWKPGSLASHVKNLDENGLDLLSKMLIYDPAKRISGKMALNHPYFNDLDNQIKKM
Chain of Cyclin-dependent kinase 1/cyclin B1 (P14635 whole entry, further chain): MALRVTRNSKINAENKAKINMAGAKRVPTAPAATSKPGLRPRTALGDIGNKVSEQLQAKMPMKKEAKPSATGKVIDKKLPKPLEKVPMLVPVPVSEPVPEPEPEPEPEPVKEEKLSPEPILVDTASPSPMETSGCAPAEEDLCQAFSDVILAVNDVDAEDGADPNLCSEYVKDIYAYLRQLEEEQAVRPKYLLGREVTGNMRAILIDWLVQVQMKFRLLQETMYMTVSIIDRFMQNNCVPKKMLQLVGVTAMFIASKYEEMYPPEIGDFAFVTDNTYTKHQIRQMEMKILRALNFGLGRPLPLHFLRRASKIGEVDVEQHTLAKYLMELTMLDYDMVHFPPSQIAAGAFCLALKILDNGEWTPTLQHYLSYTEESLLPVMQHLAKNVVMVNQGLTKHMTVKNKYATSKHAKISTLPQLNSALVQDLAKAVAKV

By Ki is commonly meant the dissociation constant of the complex between target and ligand, obtained from inhibition or displacement. The GI50 is the concentration at which growth is held to half of that of the control. Turning to `CC(=O)N1CCN(c2ccc(Nc3ncc(C#N)c(-c4n[nH]c5ccccc45)n3)cc2)CC1`, the Ki was more than 5 µM on CDK7/Cyclin H/MNAT1; less than 0.3 nM in test [1]; less than 0.3 nM in test [4]; less than 0.3 nM in test [5]; 1650 nM in test [6]; more than 5 µM in test [8]. Moreover, the inhibition constant Ki in [9] was less than 0.3 nM; in [10], less than 0.3 nM; in test [11] it was 21 nM; in test [12], 0.2 nM; in test [13], less than 0.3 nM. Besides, the GI50 in the test on Jurkat is more than 10 µM; in the test on NB-4, 126 nM; in the test with K562 it was 185 nM; in the test on MV4-11 [2], 17 nM; with MV4-11 [3] it was 17 nM; in the test on U-937, more than 10 µM. Moreover, the GI50 in test [7] is 0.4 nM; in the test with THP-1, 3.04 µM.
